High-throughput results (PubChem BioAssay)
OX1R antag-1 – antagonists of human orexin 1 receptor (OX1R). O43613. OX1R-expressing cells, FRET antagonist read-out. inhibition, % at 6.6 µM. hit rate 1.8% among 330,000. AID 485270; in the data active = inhibition mostly above about 38%, no sharp cut-off; inactive = mostly below about 40%
Target sequence (O43613 whole entry, looked up): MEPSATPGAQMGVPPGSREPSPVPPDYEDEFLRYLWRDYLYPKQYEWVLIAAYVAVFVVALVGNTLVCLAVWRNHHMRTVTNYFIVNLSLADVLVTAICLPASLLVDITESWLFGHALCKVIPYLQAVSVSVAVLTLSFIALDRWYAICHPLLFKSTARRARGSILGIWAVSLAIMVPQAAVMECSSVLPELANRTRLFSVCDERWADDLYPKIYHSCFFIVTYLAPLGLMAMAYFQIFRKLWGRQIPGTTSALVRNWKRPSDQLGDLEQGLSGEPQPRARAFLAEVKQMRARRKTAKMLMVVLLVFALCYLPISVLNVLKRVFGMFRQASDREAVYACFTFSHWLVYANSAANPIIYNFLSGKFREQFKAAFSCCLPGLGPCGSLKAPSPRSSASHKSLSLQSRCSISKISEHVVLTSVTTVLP
CHO parental Ca – counter-screen: ATP calcium response change in parental CHO cells. parental CHO-K1, ATP-induced calcium, Fluo-8 fluorescence. inhibition, % at 5.6 µM. hit rate 0.63% among 330,000;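 active = inhibition above that plate's mean sample inhibition plus 3 SD, cut at about 26% in these data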
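Test system: parental CHO cells; detection: calcium-sensitive Fluo-8 fluorescence; evaluation: percent inhibition of calcium signal; also added: ATP as calcium-mobilizing challenge; repeats: one well per compound; control set: ATP-challenged DMSO wells low, unchallenged DMSO wells high; compound: single nominal dose of 5.6 µM per compound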
TAAR1 antagonist – antagonists of human TAAR1. hit rate 1.5% among 360,000. CHO RD-HGA16 TAAR1, Fluo-8 calcium fluorescence, antagonist. Q96RJ0. inhibition, % at 3 µM;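 active = inhibition above a per-plate cutoff, the mean inhibition of test compounds on that plate plus 3 SD, cut at about 49% in these data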
Target sequence (Q96RJ0 whole entry, looked up): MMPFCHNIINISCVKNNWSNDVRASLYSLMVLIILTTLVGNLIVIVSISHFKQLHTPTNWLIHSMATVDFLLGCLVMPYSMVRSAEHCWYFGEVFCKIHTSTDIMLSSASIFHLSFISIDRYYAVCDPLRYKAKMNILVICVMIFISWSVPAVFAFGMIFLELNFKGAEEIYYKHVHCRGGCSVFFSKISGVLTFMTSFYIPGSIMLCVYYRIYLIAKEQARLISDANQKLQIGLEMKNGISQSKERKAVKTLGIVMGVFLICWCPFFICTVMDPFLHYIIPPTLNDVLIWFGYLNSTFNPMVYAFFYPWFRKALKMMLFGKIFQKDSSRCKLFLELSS
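Test system: RD-HGA16 CHO cells with stable hTAAR1 and Gα16 / Probe or stimulus: EC80 β-phenethylamine stimulus / Times: seeding 17-24 h prior, 75-min 37 °C, 30-min RT dye loading / Detection: Fluo-8 calcium-sensitive fluorescence / Read-out basis: % inhibition scaled between DMSO and EC80 PEA controls / Repeats: singlicate, one well per test compound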
TAAR1 ag – human TAAR1 agonism; activation, % at 3 µM; Q96RJ0; CHO RD-HGA16 TAAR1, Fluo-8 calcium fluorescence; vehicle wells 0%, saturating PEA agonist 100%; AID 624467; hit rate 0.99% among 360,000;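 active = activation above the mean activation of all test compounds in the run plus 3 SD, cut at about 38% in these data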
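Signal – calcium-sensitive Fluo-8 signal, excitation 470-495, emission 515-575 nm · System – RD-HGA16 (CHO) cells co-expressing Gα16 and hTAAR1 · Incubation – 17-24 h seeding, 75 min 37 °C dye, 30 min RT · Compound dosing – 3 µM single concentration · Repeats – no replicates (n 1)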
OX1R antag-2 – antagonists of human orexin 1 receptor; O43613; CHO/OX1R cells, Fluo-8 calcium fluorescence, orexin A; inhibition, % at 5 µM; hit rate 0.43% among 330,000;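 active = inhibition above its plate's threshold, mean inhibition of all tested compounds on the plate plus 3 SD, cut at about 37% in these data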
GPR7 antag – human neuropeptides B/W receptor 1 antagonism. P48145. GPR7-expressing cells, fluorescence antagonist assay. inhibition, % at 4.4 µM. hit rate 1.1% among 290,000. AID 1861; in the data active = inhibition above about 16%, passing the limit was not always enough;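 also: cells stimulated with the agonist NPW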
GPR7 antag conf – confirmation of human GPR7 antagonists; AID 1952; GPR7-expressing cells, calcium fluorescence antagonist mode; inhibition, % at 4.4 µM; shares compounds with GPR7 antag; hit rate 52% among 2,400; in the data active = inhibition above about 24%;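 also: stimulated with the GPR7 agonist NPW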
MCHR1 antag – counter-screen for GPR7 antagonists: antagonists of human MCHR1. shares compounds with GPR7 antag. MCHR1-expressing cells, fluorescence antagonist assay. inhibition, % at 4.4 µM. hit rate 62% among 2,400. AID 2148; in the data active = inhibition above about 22%
TAAR1 ag conf – human TAAR1 agonism, confirmed. hit rate 82% among 2,400. AID 651783. activation, % at 3 µM. CHO RD-HGA16 TAAR1, Fluo-8 calcium fluorescence; scaled: DMSO 0%, maximal phenethylamine 100%. shares compounds with TAAR1 ag;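 active = activation above a cutoff set at the run's mean compound activation plus 3 SD, cut at about 39% in these data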
Ga16 ag counter – counter-screen for TAAR1 agonists: nonselective agonists in parental cells; shares compounds with TAAR1 ag; CHO-Ga16 parental, Fluo-8 calcium fluorescence; normalized to maximal ATP response, DMSO zero; activation, % at 3 µM; hit rate 50% among 2,400; AID 651787;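 active = activation above the run cutoff, the mean activation over all tested wells plus 3 SD, cut at about 12% in these data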
TAAR1 desensitize – counter-screen for human TAAR1 agonists: agonists that desensitize TAAR1; hit rate 46% among 2,400; AID 651951; shares compounds with TAAR1 ag; inhibition, % at 3 µM; CHO RD-HGA16 hTAAR1, Fluo-8 calcium, beta-PEA response inhibition;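 active = inhibition above the run cutoff, the mean inhibition of all test compounds plus 3 SD, cut at about 49% in these data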;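 also: beta-PEA stimulus applied at its EC80; loss of beta-PEA calcium signal after compound pretreatment read as receptor desensitization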
Ga16 antag count – nonselective Ga16 antagonist in TAAR1 agonist counter-screen. inhibition, % at 3 µM. CHO-Ga16 ATP-induced calcium, Fluo-8 fluorescence. shares compounds with TAAR1 ag. hit rate 39% among 2,400;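 active = inhibition above the plate's mean compound inhibition plus 3 SD, computed per plate, cut at about 22% in these data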
Of the large screens only hits and unclear results are named; the others gave an inactive call (follow-up assays come after a bar, where shown). Rows were chosen to be rich in hits. Some 4.5% of all compounds tested hit in one or more screens of this group.

COc1ccccc1-n1c(SCC(N)=O)nnc1-c1ccc(S(=O)(=O)N2CCCCC2)cc1	TAAR1 ag 52.3, GPR7 antag 38.8 | GPR7 antag conf 42.2 | MCHR1 antag inactive | TAAR1 ag conf inactive | Ga16 ag counter inactive | TAAR1 desensitize inactive | Ga16 antag count 23.6
CCOC(=O)NC1Cc2ccccc2C1Sc1ccccn1 (stereo unspecified)	none
Cc1cccc(OS(=O)(=O)NC(=O)OCC2CCCN3CCCCC23)c1 (stereo unspecified)	none
CC(C)Cn1c(N)c(C(=O)CSc2ncnc3sc4c(c23)CCCC4)c(=O)n(C)c1=O	none
COc1cc(OC)c(OC)cc1CCC(C)NCCC(c1ccccc1)c1ccccc1 (stereo unspecified)	TAAR1 ag 51.8, GPR7 antag 60.1 | GPR7 antag conf 54.9 | MCHR1 antag 48.9 | TAAR1 ag conf 48.4 | Ga16 ag counter 19.3 | TAAR1 desensitize inactive | Ga16 antag count 24.7
O=C(c1ccc(S(=O)(=O)Nc2ccccc2)cc1)N1CCCC(C(F)(F)F)C1 (stereo unspecified)	TAAR1 antagonist 65.1, TAAR1 ag 116.5, GPR7 antag 47.8 | GPR7 antag conf 61.1 | MCHR1 antag 36.2 | TAAR1 ag conf 99.3 | Ga16 ag counter 57.8 | TAAR1 desensitize 56.5 | Ga16 antag count 29.8
Cc1ccc(Cl)c(OCCN2CCc3ccccc3C2)c1	none
Cc1ccc(NS(=O)(=O)c2ccc(C(=O)NCc3ccccn3)cc2)cc1	TAAR1 ag 96.0, GPR7 antag 29.9 | GPR7 antag conf 44.2 | MCHR1 antag 32.9 | TAAR1 ag conf 110.0 | Ga16 ag counter 60.3 | TAAR1 desensitize 54.0 | Ga16 antag count 30.8
Cc1cccc(N/C(N)=N/c2nc(C)cc(C)n2)c1	TAAR1 antagonist 56.2, TAAR1 ag 58.4, GPR7 antag 28.5 | GPR7 antag conf 38.9 | MCHR1 antag 54.4 | TAAR1 ag conf 80.1 | Ga16 ag counter 43.3 | TAAR1 desensitize 81.1 | Ga16 antag count 53.1
CN(C)CCCN(C(=O)c1ccc(S(=O)(=O)N2CCc3ccccc3C2)cc1)c1nc2ccc(F)cc2s1	TAAR1 antagonist 50.0, TAAR1 ag 75.0, GPR7 antag 46.0 | GPR7 antag conf 76.5 | MCHR1 antag 63.5 | TAAR1 ag conf 69.2 | Ga16 ag counter 46.3 | TAAR1 desensitize inactive | Ga16 antag count 42.4
O=C(Cc1cnc2ncnn2c1)N1CCc2c([nH]c3ccccc23)C1c1ccccc1F (stereo unspecified)	none
C[C@H](CO)N1C[C@H](C)[C@@H](CN(C)C(=O)Nc2ccc(C(F)(F)F)cc2)Oc2c(NC(=O)c3ccncc3)cccc2C1=O	none (no result: GPR7 antag)
CCCCCCCOC(=O)C[N+](C)(C)CCOC1CC2CCC1(C)C2(C)C (stereo unspecified)	TAAR1 ag 56.3, GPR7 antag 27.8 (no result: OX1R antag-1, CHO parental Ca, OX1R antag-2) | GPR7 antag conf 66.9 | MCHR1 antag 86.7 | TAAR1 ag conf 74.3 | Ga16 ag counter 38.2 | TAAR1 desensitize inactive | Ga16 antag count 35.0
CCOc1ccccc1-c1cc(C(=O)Nc2ccc(C(=O)O)cc2)c2ccccc2n1	none
COc1ccccc1NC(=S)NC(=O)Cc1ccc(Cl)cc1	TAAR1 antagonist 106.7, TAAR1 ag 125.0, GPR7 antag 53.5 | GPR7 antag conf 30.9 | MCHR1 antag 36.7 | TAAR1 ag conf 126.3 | Ga16 ag counter 88.5 | TAAR1 desensitize 101.0 | Ga16 antag count 72.9
CN(CC(=O)Nc1ccccc1C(F)(F)F)C(=O)c1ccccc1Sc1ccccc1C#N	none (no result: GPR7 antag)
O=C(NCC1CCN(C(=O)C(=O)c2cc3ccccc3o2)CC1)c1ccc2c(c1)OCC2	none (no result: OX1R antag-1, CHO parental Ca, OX1R antag-2, GPR7 antag)
COc1ccc(S(=O)(=O)NCc2cccnc2)c2ccccc12	none
CCCCc1ccc(N/C(N)=N/c2nc(C)cc(C)n2)cc1	CHO parental Ca 69.7, TAAR1 antagonist 106.9, TAAR1 ag 160.8, OX1R antag-2 89.0, GPR7 antag 96.6 | GPR7 antag conf 92.7 | MCHR1 antag 102.9 | TAAR1 ag conf 130.9 | Ga16 ag counter 89.7 | TAAR1 desensitize 106.8 | Ga16 antag count 96.2
C#CCN1C(=O)[C@]2(OCCC=C[C@H]2C)c2cc(OC)ccc21	none (no result: OX1R antag-1, CHO parental Ca, OX1R antag-2, GPR7 antag)
COc1cccc(Nc2ncnc3ccc(Br)cc23)c1	none (no result: OX1R antag-1, CHO parental Ca, OX1R antag-2, GPR7 antag)
COc1ccc2c(CCNC(=O)c3ccc([N+](=O)[O-])cc3)c[nH]c2c1	none
CCOC(=O)Cn1c(=O)oc2cc(S(=O)(=O)Nc3ccc(F)cc3)ccc21	CHO parental Ca 23.0, TAAR1 ag 89.1, GPR7 antag 25.0 | GPR7 antag conf 41.6 | MCHR1 antag 36.8 | TAAR1 ag conf 109.3 | Ga16 ag counter 69.1 | TAAR1 desensitize 52.1 | Ga16 antag count 32.1
COc1cccc(NC(=S)NC(=O)Cc2ccc(Cl)cc2)c1	TAAR1 antagonist 84.1, TAAR1 ag 92.8, GPR7 antag 34.8 | GPR7 antag conf 64.2 | MCHR1 antag 40.7 | TAAR1 ag conf 123.6 | Ga16 ag counter 82.8 | TAAR1 desensitize 91.1 | Ga16 antag count 68.7
CC(C)(C)NC(=O)CSc1nnc(Cc2ccc3c(c2)OCO3)n1C1CCCCC1	none
CC(C)CN(C(=O)COC(=O)c1ccc([N+](=O)[O-])s1)c1c(N)n(Cc2ccccc2)c(=O)[nH]c1=O	none (no result: GPR7 antag)
Cc1ccc(S(=O)(=O)N/N=C/c2ccc(OC3CSC3)cc2)cc1	CHO parental Ca 56.0, TAAR1 antagonist 93.1, TAAR1 ag 91.3, OX1R antag-2 84.5, GPR7 antag 33.6 | GPR7 antag conf 89.4 | MCHR1 antag 83.7 | TAAR1 ag conf 98.0 | Ga16 ag counter 56.2 | TAAR1 desensitize 96.7 | Ga16 antag count 71.2
CCCC1(c2ccccc2)NC(=O)N(CC(=O)c2[nH]c(C)c(C(=O)OCC)c2C)C1=O (stereo unspecified)	TAAR1 ag 77.6, GPR7 antag 21.9 | GPR7 antag conf 27.4 | MCHR1 antag 45.4 | TAAR1 ag conf 52.4 | Ga16 ag counter 15.8 | TAAR1 desensitize 54.6 | Ga16 antag count 29.0
